Source: ChEMBL document CHEMBL5724801, “EUbOPEN Chemogenomics Library - Multiplex” (2024)
Several values for one entry are separate records, joined by “and”; a condition that tells them apart may be missing. Equal entries are not always repeated.

Legend:
Fibroblast = experiment: Multiplex assay against human fibroblast; type: toxicity, cell-based
Procedure, shortened: (§1)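 Four dyes were applied at seeding to live cells: Hoechst33342, BioTracker Green Microtubule Cytoskeleton Dye, MitoTracker Red and Annexin V Alexa Fluor 680. Imaging after compound addition used a CQ1 microscope at 37°C and 5% CO2. CellPathfinder machine-learning gating then sorted cells into Hoechst high-intensity objects or normal cells, normal cells into healthy, pyknosed or fragmented nuclei, and pyknosed cells into mitotic or apoptotic, with tubulin, mitochondrial-mass and membrane-permeability phenotypes given as per cents of healthy-nucleus cells.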

HEK-293T = experiment: Multiplex assay against HEK293T; type: toxicity, cell-based; conditions: human; procedure, shortened: as §1
[1] = 24 h, 1 µM, compound concentration 1 uM
[2] = 24 h, 10 µM, compound concentration 10 uM
[3] = 48 h, 1 µM, compound concentration 1 uM
[4] = 48 h, 10 µM, compound concentration 10 uM
[5] = 12 h, 1 µM, compound concentration 1 uM
[6] = 12 h, 10 µM, compound concentration 10 uM

## O=C(Nc1cc(C(F)(F)F)ccc1N1CCCCC1)c1ccncc1
Fibroblast; [1]
  Total Cell Count: 207
Fibroblast; [2]
  Population Apoptotic (%): 20.83% and 16.98%
  Population Fragmented Nuclei (%): 6.81% and 3.07%
  Population Healthy Nuclei (%): 68.06% and 73.68%
  Population Hoechst High Intensity Objects (%): 0%
  Population Membrane Permeable-Phenotype (%): 5.38% and 5.95%
  Population Mitochondria Different-Phenotype (%): 30.77% and 20.24%
  Population Mitotic Cells (%): 79.17% and 83.02%
  Population Normal (%): 100%
  Population Pyknosed Nuclei (%): 25.13% and 23.25%
  Population Tubulin-Different-Phenotype (%): 53.08% and 70.24%
  Total Cell Count: 191 and 228
Fibroblast; [3]
  Population Apoptotic (%): 11.11% and 10%
  Population Fragmented Nuclei (%): 14.08% and 11%
  Population Healthy Nuclei (%): 81.69% and 84.21%
  Population Hoechst High Intensity Objects (%): 0%
  Population Membrane Permeable-Phenotype (%): 1.72% and 2.84%
  Population Mitochondria Different-Phenotype (%): 8.62% and 5.11%
  Population Mitotic Cells (%): 88.89% and 90%
  Population Normal (%): 100%
  Population Pyknosed Nuclei (%): 4.23% and 4.78%
  Total Cell Count: 213 and 209
Fibroblast; [4]
  Population Fragmented Nuclei (%): 9.23% and 2.62%
  Population Healthy Nuclei (%): 81.54% and 82.97%
  Population Hoechst High Intensity Objects (%): 0%
  Population Membrane Permeable-Phenotype (%): 0% and 7.37%
  Population Mitochondria Different-Phenotype (%): 17.61% and 13.68%
  Population Mitotic Cells (%): 61.11% and 90.91%
  Population Normal (%): 100%
  Population Pyknosed Nuclei (%): 9.23% and 14.41%
  Population Tubulin-Different-Phenotype (%): 31.45% and 73.68%
  Total Cell Count: 195 and 229
HEK-293T; [5]
  Population Apoptotic (%): 16.06% and 9.24%
  Population Fragmented Nuclei (%): 3.1% and 6.12%
  Population Hoechst High Intensity Objects (%): 0%
  Population Membrane Permeable-Phenotype (%): 0% and 10.53%
  Population Mitochondria Different-Phenotype (%): 30.11% and 10.53%
  Population Mitotic Cells (%): 83.94% and 90.76%
  Population Normal (%): 100%
  Population Pyknosed Nuclei (%): 42.41% and 80.95%
  Total Cell Count: 323 and 147
HEK-293T; [6]
  Population Apoptotic (%): 17.75% and 24.64%
  Population Fragmented Nuclei (%): 2.03% and 4.49%
  Population Healthy Nuclei (%): 48.84% and 17.98%
  Population Hoechst High Intensity Objects (%): 0.29% and 0%
  Population Membrane Permeable-Phenotype (%): 0% and 3.12%
  Population Mitochondria Different-Phenotype (%): 41.07% and 18.75%
  Population Mitotic Cells (%): 82.25% and 75.36%
  Population Normal (%): 99.71% and 100%
  Population Pyknosed Nuclei (%): 49.13% and 77.53%
  Population Tubulin-Different-Phenotype (%): 26.79% and 53.12%
  Total Cell Count: 345 and 178
HEK-293T; [1]
  Population Apoptotic (%): 12.5% and 17.7%
  Population Fragmented Nuclei (%): 1.79% and 1.82%
  Population Healthy Nuclei (%): 72.45% and 29.7%
  Population Hoechst High Intensity Objects (%): 0%
  Population Membrane Permeable-Phenotype (%): 1.48% and 2.04%
  Population Mitochondria Different-Phenotype (%): 13.33% and 12.24%
  Population Mitotic Cells (%): 87.5% and 82.3%
  Population Normal (%): 100%
  Population Pyknosed Nuclei (%): 25.76% and 68.48%
  Population Tubulin-Different-Phenotype (%): 11.36% and 12.24%
HEK-293T; [2]
  Population Apoptotic (%): 30.61% and 27.07%
  Population Fragmented Nuclei (%): 1.11% and 2%
  Population Healthy Nuclei (%): 66.15% and 31.5%
  Population Hoechst High Intensity Objects (%): 0.22% and 0.5%
  Population Membrane Permeable-Phenotype (%): 1.68% and 0%
  Population Mitochondria Different-Phenotype (%): 34.01% and 33.33%
  Population Mitotic Cells (%): 69.39% and 72.93%
  Population Normal (%): 99.78% and 99.5%
  Population Pyknosed Nuclei (%): 32.74% and 66.5%
  Population Tubulin-Different-Phenotype (%): 39.39% and 14.29%
  Total Cell Count: 450 and 201
HEK-293T; [3]
  Population Apoptotic (%): 6.88% and 14.29%
  Population Fragmented Nuclei (%): 2.64% and 3.08%
  Population Healthy Nuclei (%): 85.29% and 66.08%
  Population Hoechst High Intensity Objects (%): 0%
  Population Membrane Permeable-Phenotype (%): 5.84% and 0.67%
  Population Mitochondria Different-Phenotype (%): 15.38% and 28.67%
  Population Mitotic Cells (%): 93.12% and 85.71%
  Population Normal (%): 100%
  Population Pyknosed Nuclei (%): 12.07% and 30.84%
HEK-293T; [4]
  Population Apoptotic (%): 17.89% and 16.19%
  Population Fragmented Nuclei (%): 3.13% and 3.08%
  Population Healthy Nuclei (%): 80.83% and 56.54%
  Population Hoechst High Intensity Objects (%): 0% and 0.76%
  Population Membrane Permeable-Phenotype (%): 5.97% and 2.72%
  Population Mitochondria Different-Phenotype (%): 47.9% and 43.54%
  Population Mitotic Cells (%): 82.11% and 83.81%
  Population Normal (%): 100% and 99.24%
  Population Pyknosed Nuclei (%): 16.04% and 40.38%
  Total Cell Count: 767 and 262
